These results are taken from ChEMBL document CHEMBL4145578, “Protoilludane, Illudalane, and Botryane Sesquiterpenoids from the Endophytic Fungus Phomopsis sp. TJ507A” (J Nat Prod, 2018).

By inhibition is commonly meant the relative decrease from the control value, in per cent. Higher therefore signals strong suppression.

The first series has as its system L02. In words: Cytotoxicity against human L02 cells assessed as effect on cell viability at 40 uM after 24 hrs by MTT assay. Type of series: cell-based. The following applies: l02, 24 h. In a few lines:
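L-02 cells grown in DMEM with 10% FBS at 37 °C and 5% CO2, seeded at 5 × 10^3 cells/well, then settled over 12 h. Compound in DMSO added at 40 μM final (DMSO below 0.4%) for 24 h. MTT (5 mg/mL stock) added for a further 4 h. Formazan dissolved in DMSO and absorbance read at 570 nm.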
(Formazan colour is commonly taken as a measure of viable cells.)
In the case of `CC1=C2CC[C@]2(C)[C@]2(O)C(=CC(C)(C)[C@H]2O)C1=O`, the Activity entry was “Non-Toxic”.
As to `CC1=C2CC[C@]2(C)[C@@H]2C(=CC(C)(C)[C@H]2O)C1=O`, the Activity result was “Non-Toxic”.
As to `C[C@H]1C(=O)[C@]2(O)CC(C)(C)C[C@@H]2[C@@]2(C)CC[C@@]12O`, the Activity entry was “Non-Toxic”.
As for `CC1=C2[C@H](O)C[C@]2(C)[C@H]2C[C@](C)(CO)C=C2C1=O`, the Activity entry is “Non-Toxic”.
Same read-out and setting: the value for `CC1=C2CC[C@]2(C)[C@H]2C[C@@](C)(CO)C=C2C1=O` was “Non-Toxic”.
On the same count and under the same terms, in the case of `Cc1cc2c(c(C)c1CCO)CC(C)(C)C2` it was “Non-Toxic”; in that of `CC1=C2[C@H](O)C[C@]2(C)[C@H]2C[C@@](C)(CO)C=C2C1=O`, “Non-Toxic”.
On to `CC1=C2OCC[C@]2(C)[C@H]2CC(C)(C)C=C2C1=O`, for which the Activity result is “Non-Toxic”.
The same measure, in the same setting: in the case of `Cc1cc2c(c(C)c1CCO)C(=O)C(C)(C)C2` [PTEROSIN Z] it was “Non-Toxic”.
The same measure, in the same setting: in the case of `CC1=C2[C@H](O)C[C@]2(C)[C@H]2CC(C)(C)C=C2C1=O` it was “Non-Toxic”; in that of `CC(=O)OCCc1c(C)c(O)c2c(c1C)[C@@H](O)C(C)(C)C2`, “Non-Toxic”; in that of `Cc1ccc2c3c1C(=O)OC[C@@]3(C)[C@H](O)C2(C)C`, “Non-Toxic”.
With `CC1C(=O)C2=CC(C)(C)C[C@]2(O)[C@@]2(C)C[C@@H](O)C12` (some centres not stated), the Activity entry is given as “Non-Toxic”.
Regarding `Cc1c(O)c2c(c(C)c1CCO)C(=O)C(C)(C)C2` [ONITIN], the Activity entry is “Non-Toxic”.
On the same count and under the same terms, in the case of `CC1C(=O)C2=CC(C)(C)C[C@]2(O)[C@@]2(C)CCC12` (some centres not stated) it was “Non-Toxic”.
On to `Cc1c(O)c2c(c(C)c1CCO)C(=O)C(C)(C)[C@@H]2O`, for which the Activity entry is “Non-Toxic”.

For the next series, the target named is Beta-secretase 1 (Homo sapiens) (UniProt P56817). Nature of the series: Inhibition of BACE1 (unknown origin) at 0.5 uM using BACE1 substrate measured after 2 hrs by FRET assay relative to control.
Sequence of Beta-secretase 1 (Homo sapiens) (P56817 whole entry): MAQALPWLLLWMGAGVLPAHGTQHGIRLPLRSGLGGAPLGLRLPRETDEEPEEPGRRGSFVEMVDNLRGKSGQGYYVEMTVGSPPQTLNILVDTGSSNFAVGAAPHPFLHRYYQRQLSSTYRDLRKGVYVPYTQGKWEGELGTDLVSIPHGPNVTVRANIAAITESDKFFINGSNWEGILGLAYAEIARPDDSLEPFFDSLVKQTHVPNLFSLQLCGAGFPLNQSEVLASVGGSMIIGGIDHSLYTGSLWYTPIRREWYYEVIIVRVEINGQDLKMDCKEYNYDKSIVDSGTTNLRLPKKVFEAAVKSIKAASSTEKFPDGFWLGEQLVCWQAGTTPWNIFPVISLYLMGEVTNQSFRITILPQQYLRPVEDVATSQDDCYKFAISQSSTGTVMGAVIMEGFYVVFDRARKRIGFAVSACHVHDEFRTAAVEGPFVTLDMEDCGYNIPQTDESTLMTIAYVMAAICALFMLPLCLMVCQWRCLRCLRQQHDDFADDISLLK
Settings: not given
In the case of `C[C@@]1(c2cc(-c3cncnc3)c(F)cc2F)CCSC(N)=N1`, the inhibition came out at 38.6%.
